# TbMetRS inhib = Trypanosoma brucei MetRS inhibition; purified T. brucei MetRS, ATP depletion, Kinase-Glo luminescence; inhibition, % at 11.9 µM; 360,000 compounds, 0.4% hits; AID 624268;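 active = inhibition above a per-plate cutoff of the control wells' mean inhibition plus 3 SD, cut at about 5.5% in these data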;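 note: 0% = DMSO wells median and 100% = median of wells with control inhibitor compound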
#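 technique = Kinase-Glo luminescence, ATP depletion format | system = purified MetRS (methionyl-tRNA synthetase) enzyme from Trypanosoma brucei | timing = 15 min preincubation, 2 h reaction, all 25 °C | evaluation = percent inhibition versus plate control medians | dosing = single dose, 11.9 µM final nominal, 0.9% final DMSO | also added = substrates ATP, L-methionine and bulk Escherichia coli tRNA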
# GC-A act = GC-A (human) enzyme activation | P16066 | HEK293 GC-A cells, cGMP TR-FRET, EC30 ANP; 0% at EC30 ANP, 100% saturating ANP | activation, % at 10 µM | 370,000 compounds, 0.14% hits; in the data active = activation above about 40%
# Target sequence (P16066 whole entry, looked up): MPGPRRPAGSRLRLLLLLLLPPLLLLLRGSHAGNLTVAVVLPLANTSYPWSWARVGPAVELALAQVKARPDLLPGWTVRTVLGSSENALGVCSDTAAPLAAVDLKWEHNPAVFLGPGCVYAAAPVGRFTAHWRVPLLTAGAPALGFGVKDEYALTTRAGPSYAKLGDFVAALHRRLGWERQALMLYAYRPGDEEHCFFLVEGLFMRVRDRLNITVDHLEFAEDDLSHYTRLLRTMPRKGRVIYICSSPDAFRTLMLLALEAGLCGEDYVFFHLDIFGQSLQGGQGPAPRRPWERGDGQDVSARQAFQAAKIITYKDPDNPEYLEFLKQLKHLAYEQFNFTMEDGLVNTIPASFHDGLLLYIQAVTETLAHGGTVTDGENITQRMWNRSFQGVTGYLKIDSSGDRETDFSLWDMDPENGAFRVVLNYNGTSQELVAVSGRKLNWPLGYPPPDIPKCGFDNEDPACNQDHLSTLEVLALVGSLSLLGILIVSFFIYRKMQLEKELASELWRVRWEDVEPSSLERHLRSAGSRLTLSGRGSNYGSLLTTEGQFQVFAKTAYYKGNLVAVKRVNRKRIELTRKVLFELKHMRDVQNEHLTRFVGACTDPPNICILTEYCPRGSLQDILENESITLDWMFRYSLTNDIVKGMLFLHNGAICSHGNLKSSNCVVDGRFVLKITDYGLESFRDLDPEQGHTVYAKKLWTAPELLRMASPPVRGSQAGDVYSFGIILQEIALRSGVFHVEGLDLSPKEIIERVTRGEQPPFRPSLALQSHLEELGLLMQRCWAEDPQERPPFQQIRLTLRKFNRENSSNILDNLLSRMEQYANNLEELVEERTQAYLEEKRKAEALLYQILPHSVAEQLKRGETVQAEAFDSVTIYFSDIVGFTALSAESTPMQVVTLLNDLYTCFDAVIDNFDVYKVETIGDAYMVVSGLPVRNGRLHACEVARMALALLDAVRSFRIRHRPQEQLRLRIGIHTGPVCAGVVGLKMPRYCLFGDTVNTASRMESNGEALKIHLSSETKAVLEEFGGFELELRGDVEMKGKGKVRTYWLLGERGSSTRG
# SKN-1 block = inhibitors of C. elegans SKN-1; C. elegans VP596 Pgst-4::GFP/RFP ratio, acrylamide-induced, 24 h; inhibition, % at 21.8 µM; 360,000 compounds, 0.49% hits; AID 624304;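 active = interference check ratio from 0.5 to 1.5 plus GFP to RFP signal ratio inhibition reaching or exceeding a fixed threshold, cut at about 30% in these data, passing the limit was not always enough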
# MT1-MMP act inh = blocks activation of human MT1-MMP | GFP/RFP ratio change, % at 20 µM | AID 651647 | P50281 | HT1080 RFP-PRO-GFP cells, GFP/RFP ratio fluorescence, overnight; percent of plate control window, DMSO zero | 360,000 compounds, 0.061% hits;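 active = GFP/RFP ratio change of at least 30% with cell ATP level not reduced by more than half and red fluorescence within 50% of control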
#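 Assay system: HT1080 RFP-PRO-GFP cells | Dosing: 20 µM single dose, 1% DMSO | Incubation: Cells overnight before dosing, compound overnight, 37 °C, 5% CO2 | Evaluation: GFP/RFP fluorescence ratio | Control set: DMSO-only wells and HT1080 RFP-L50D-GFP cell wells as references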
# NPR2 activator = GC-B (human) receptor activation; HEK293-GC-B cells, CNP EC30, cGMP TR-FRET; 0% at EC30 CNP, 100% saturating CNP; activation, % at 10 µM; 370,000 compounds, 0.11% hits;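 active = activation at 10 µM reaching about 35% in either raw or pattern-adjusted values, limit read from the data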
# A1 inh = inhibitors of the anti-apoptotic protein A1, read as caspase activation. MEF A1-2A-BIM cells, Caspase-Glo 3/7 luminescence, 3 h; percent of clofoctol response, vehicle zero. caspase activation, % (no concentration beside the values). 330,000 compounds, 0.066% hits. AID 2462;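 active = over half of replicate activation scores above 10%, or exactly half above 10 with the replicate mean above 10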
# TbMetRS confirm = confirmation of Trypanosoma brucei MetRS inhibitors; shares compounds with TbMetRS inhib; T. brucei MetRS enzyme, luminescence (ATP depletion); inhibition, % at 11.9 µM; 1,400 compounds, 93% hits; AID 624412; in the data active = inhibition above about 7%
# Jurkat cytotox = Jurkat T cell cytotoxicity for MetRS hits; inhibition, % at 8.3 µM; 1,400 compounds, 12% hits; shares compounds with TbMetRS inhib; Jurkat cells viability, ATP luminescence; AID 624413; in the data active = inhibition above about 15%;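 note: 0% = vehicle and 100% = reference inhibitor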
# Tb MetRS inh FP = T. brucei MetRS inhibition, orthogonal assay | shares compounds with TbMetRS inhib | purified T. brucei MetRS, fluorescence polarization | inhibition, % at 11.9 µM | 1,400 compounds, 44% hits | AID 651607; in the data active = inhibition above about 17%;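 note: 0% = vehicle wells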
# * hit, by the source's call; . = no result shown. Rows were chosen to be rich in hits. Some 1.1% of all compounds tested hit in one or more screens of this group.
SMILES,TbMetRS inhib,GC-A act,SKN-1 block,MT1-MMP act inh,NPR2 activator,A1 inh,TbMetRS confirm,Jurkat cytotox,Tb MetRS inh FP
C#CCNC(=O)C1=C[C@H](c2coc3ccccc3c2=O)C[C@H](OCCCCO)O1,0.3,-1.1,12.5,-2.9,-6.2,-2.0,.,.,.
COc1ccc(OC)c(-n2c(SCC(=O)Nc3cc(C)on3)nnc2-c2c[nH]c3ccccc23)c1,17.7*,-8.7,10.5,4.5,-5.4,-0.9,24.9*,5.7,9.2
Cc1cccc(CC(=O)c2c[nH]c3ccccc23)c1,11.4*,-1.2,-0.6,-0.9,1.3,-0.2,21.9*,10.2,13.1
CN(Cc1ccccc1)C(=O)c1nc[nH]c1C(=O)N1CCc2ccccc2C1,-0.2,3.1,-12.0,-3.1,-0.5,0.7,.,.,.
O=C(CSc1nc(-c2ccco2)cc(C(F)(F)F)n1)NN1CCOCC1,-0.8,1.3,-1.1,-0.8,-3.0,0.0,.,.,.
CCN1C(=O)C(CC(=O)Nc2ccc(OC)cc2)N(CCc2ccc(OC)cc2)C1=S (stereo not drawn),36.4*,-1.5,-2.7,5.5,2.9,1.0,50.6*,3.3,33.6*
O=C(NCCc1nc2ccccc2[nH]1)c1ccc(F)cc1,6.4*,2.3,8.3,0.9,-3.6,0.0,10.3*,-1.4,1.1
COc1ccc(OCCC(=O)OCC(=O)Nc2ccc(Br)cc2)cc1,16.6*,0.3,7.7,-0.4,1.6,-0.1,17.8*,3.4,11.5
O=C(NCc1cc(Cl)cc(Cl)c1)c1csc([C@@H]2O[C@H](CO)[C@H](O)[C@H](O)[C@H]2O)n1,8.7*,0.5,2.8,2.0,3.3,.,31.0*,-8.2,6.8
O=C(NCc1nc2ccccc2[nH]1)C1=C[C@H](c2csc3ccccc23)C[C@H](OCc2ccc(CO)cc2)O1,58.4*,-5.1,8.2,1.4,-6.8,0.2,93.1*,3.5,62.0*
O=C(NCc1nc2ccccc2[nH]1)C1=C[C@H](c2coc3ccccc3c2=O)C[C@H](OCCCCO)O1,16.6*,1.2,-7.8,-4.1,2.3,0.5,52.7*,-3.3,18.3*
C=CC[C@@H]1NN2C(=O)[C@@H](CCCC)[C@@H]3c4cc5ccccc5cc4C=NN3[C@@H]2c2cc3ccccc3cc21,.,0.5,.,.,1.9,.,.,.,.
COc1ccccc1NS(=O)(=O)c1cc(NC(=O)Nc2ccccc2)ccc1N1CCCCC1,6.2*,-2.5,9.7,6.2,2.0,0.7,10.8*,-0.6,17.1*
O=C1CN(C(=O)/C=C/c2ccc(Cl)cc2Cl)CCN1,1.1,-0.8,10.7,-0.2,1.9,0.1,.,.,.
OC(c1ccccc1)(c1ccccc1)C1CCN(CCCNc2ccc(Cl)cc2Cl)CC1,.,-26.4,.,.,-13.4,.,.,.,.
C[C@@H]1CCN(C2CC2)S(=O)(=O)c2ccc(N3CC[C@H](O)C3)cc2O1,.,1.9,.,.,3.5,.,.,.,.
CC(=O)C1=C(O)CCCC1=NCc1nc2ccccc2[nH]1,6.2*,-4.2,3.2,-2.1,0.7,1.2,12.1*,-5.6,9.4
COC(=O)C1CN(Cc2cn(CCOC(C)=O)nn2)CCS(=O)(=O)N1Cc1ccc(C)cc1 (stereo not drawn),.,4.2,.,.,2.6,.,.,.,.
Cc1c(C#N)c(O)n(CCO)c(=O)c1N=Nc1ccc(S(N)(=O)=O)cc1,1.0,-5.5,13.3,10.1,-5.9,0.7,.,.,.
O=C1C[C@H](c2ccc3ccccc3c2)N=C2N1/C(=C\c1ccccc1)[C@@H](c1ccccc1C(F)(F)F)N2Cc1ccc2c(c1)OCO2,.,-0.5,.,.,6.0,.,.,.,.
Cc1cc(C)n(-c2nnc(C)n2/N=C/c2cc(Br)ccc2OCc2ccccc2)n1,6.4*,-32.0,-6.0,3.3,-22.6,-0.8,1.3,-2.1,3.7
Cn1cccc1CC(=O)NN=C/C=C\c1ccco1,.,-4.2,.,.,-2.3,.,.,.,.
Cc1cccc(/C=C/C(=O)c2ccc([N+](=O)[O-])o2)c1,-0.1,-3.4,-2.6,3.8,-13.6,3.1,.,.,.
COc1ccc2c(c1)CO[C@H]([C@H](O)COC(C)=O)[C@H]2/C=C/c1ccccc1,.,-1.7,.,.,-0.9,.,.,.,.
C[C@H](CCCCC1(C)OCCO1)CCC(=O)N(c1ccccc1)c1ccccc1,.,-8.8,.,.,-6.8,.,.,.,.
SMILES,TbMetRS inhib,GC-A act,SKN-1 block,MT1-MMP act inh,NPR2 activator,A1 inh,TbMetRS confirm,Jurkat cytotox,Tb MetRS inh FP
O=C1CC(N(CCc2ccccc2)C(=S)Nc2ccccc2)C(=O)N1c1ccc(F)cc1 (stereo not drawn),22.9*,-3.8,0.5,2.9,4.0,0.4,32.3*,1.2,8.8
O=C(CSc1nnc(-c2ccccc2)n1-c1ccc(Cl)cc1)NN=Cc1c[nH]c2ccccc12,.,-12.6,.,.,-10.9,.,.,.,.
O=C(CSc1ncn(-c2ccccc2)n1)N1CCc2ccccc21,-0.1,-2.5,5.8,-3.8,4.1,-1.1,.,.,.
COC(=O)CC/C(O)=C1\C(=O)CC(C)(C)CC1=NCc1nc2ccccc2[nH]1,48.2*,-3.1,-3.9,1.2,-2.6,0.2,67.0*,-3.6,35.4*
Cc1ccc(C2=NS(=O)(=O)N(C)C(C(=O)NCc3ccccc3)=C2)cc1,4.7,-3.8,1.6,-1.9,-4.2,-0.4,.,.,.
COC(=O)CCCn1cc(CN2CC=CS2(=O)=O)nn1,.,4.2,.,.,-1.1,.,.,.,.
Cc1ccc2c(c1)c1nnc(SCC(=O)Nc3ccccc3C(F)(F)F)nc1n2CC(=O)O,4.5,1.8,-3.7,-0.6,-2.9,0.5,.,.,.
O=C1CC(N(CCc2ccccc2)C(=S)Nc2ccccc2)C(=O)N1c1ccccc1 (stereo not drawn),30.9*,-6.4,1.8,-2.2,-10.1,0.7,38.2*,2.5,22.9*
O=C(CNc1cc(S(=O)(=O)N2CCOCC2)ccc1NCC1CCCO1)Nc1ccccc1F (stereo not drawn),10.5*,-4.0,14.2,0.3,-6.7,-0.7,4.2,-1.1,-5.2
c1nc(NCC2CCCC2)c2cc(-c3ccc4c(c3)OCO4)ccc2n1,.,17.6,.,.,13.6,.,.,.,.
